Data from ChEMBL document CHEMBL1129396, “2-amino-4-oxo-5-substituted-pyrrolo[2,3-d]pyrimidines as nonclassical antifolate inhibitors of thymidylate synthase” (J Med Chem, 1996).

Key:
[1] = system: Squamous carcinoma cell line; assay: Growth inhibition of the FaDu Human Squamous Cell carcinoma cell line; format: functional, cell-based
Dihydrofolate reductase [2] = biological target: T1, Dihydrofolate reductase (Rattus norvegicus, UniProt Q920D2); assay: The inhibitory concentration of compound against Dihydrofolate reductases on rat liver
T1 sequence (Q920D2 whole entry): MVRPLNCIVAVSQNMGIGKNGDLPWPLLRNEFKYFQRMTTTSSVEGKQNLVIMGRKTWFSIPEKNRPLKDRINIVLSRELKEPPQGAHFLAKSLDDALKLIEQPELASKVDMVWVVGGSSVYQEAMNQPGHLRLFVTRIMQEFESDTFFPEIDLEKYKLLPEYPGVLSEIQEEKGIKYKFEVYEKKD
In short: (§1)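 Run at 37 °C with 90 µM dihydrofolic acid as substrate and 119 µM NADPH as cofactor, in the presence of 150 mM KCl.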

[3] = biological target: T2, Bifunctional dihydrofolate reductase-thymidylate synthase (Toxoplasma gondii, UniProt Q07422); assay: The inhibitory concentration of compound against Dihydrofolate reductases on Toxoplasma gondii; in short: as §1
T2 sequence (Q07422 whole entry): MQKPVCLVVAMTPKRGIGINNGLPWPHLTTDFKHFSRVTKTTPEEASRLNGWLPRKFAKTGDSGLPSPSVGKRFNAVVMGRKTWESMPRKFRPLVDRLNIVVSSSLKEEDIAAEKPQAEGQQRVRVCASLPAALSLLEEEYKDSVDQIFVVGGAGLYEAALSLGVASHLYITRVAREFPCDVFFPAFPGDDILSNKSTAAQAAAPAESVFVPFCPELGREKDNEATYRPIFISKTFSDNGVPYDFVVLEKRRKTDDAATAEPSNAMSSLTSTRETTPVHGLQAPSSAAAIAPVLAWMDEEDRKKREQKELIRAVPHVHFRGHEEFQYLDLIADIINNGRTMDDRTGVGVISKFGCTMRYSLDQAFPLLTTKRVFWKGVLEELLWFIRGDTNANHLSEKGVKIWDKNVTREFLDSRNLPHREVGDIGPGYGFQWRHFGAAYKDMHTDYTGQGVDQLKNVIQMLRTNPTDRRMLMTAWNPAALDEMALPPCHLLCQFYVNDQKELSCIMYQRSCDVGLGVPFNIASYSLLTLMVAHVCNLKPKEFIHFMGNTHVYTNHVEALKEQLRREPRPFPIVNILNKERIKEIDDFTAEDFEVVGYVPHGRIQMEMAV

Thymidylate synthase [4] = biological target: Thymidylate synthase (Homo sapiens, UniProt P04818); assay: The inhibitory concentration of compound was evaluated on Human Thymidylate synthase
Thymidylate synthase [5] = biological target: T3, Thymidylate synthase (Lactobacillus casei, UniProt P00469); assay: The inhibitory concentration of compound was evaluated on Lactobacillus casei Thymidylate synthase; parameters: species or system Lacticaseibacillus casei
T3 sequence (P00469 whole entry): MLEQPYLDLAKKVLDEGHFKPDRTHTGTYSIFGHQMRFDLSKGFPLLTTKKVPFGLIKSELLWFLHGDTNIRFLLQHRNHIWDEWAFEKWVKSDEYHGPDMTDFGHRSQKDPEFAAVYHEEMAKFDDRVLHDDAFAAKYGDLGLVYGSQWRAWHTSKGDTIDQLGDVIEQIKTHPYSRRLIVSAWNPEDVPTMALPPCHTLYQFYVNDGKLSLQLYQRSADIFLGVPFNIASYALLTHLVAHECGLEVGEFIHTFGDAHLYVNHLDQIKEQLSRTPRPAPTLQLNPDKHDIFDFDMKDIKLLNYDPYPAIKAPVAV

Thymidylate synthase [6] = biological target: Thymidylate synthase (Escherichia coli, UniProt C3SWJ7); assay: The inhibitory concentration of compound was evaluated on Escherichia coli Thymidylate synthase
[7] = biological target: Thymidylate synthase (Escherichia coli) (UniProt C3SWJ7); assay: Percent inhibition of Thymidylate synthase in Escherichia coli; conditions: concentration not given here
[8] = biological target: T4, Thymidylate synthase (Lactobacillus casei) (UniProt P00469); assay: Percent inhibition of Thymidylate synthase in Lactobacillus casei; conditions: Lacticaseibacillus casei; concentration not given here
T4 sequence (whole entry): T3 sequence (P00469 whole entry)

Dihydrofolate reductase [9] = biological target: T1, Dihydrofolate reductase; assay: The inhibitory concentration of compound against Dihydrofolate reductases on rat liver (rl); format: tissue-based; in short: as §1

Chain of Thymidylate synthase (Escherichia coli) (C3SWJ7 1-264): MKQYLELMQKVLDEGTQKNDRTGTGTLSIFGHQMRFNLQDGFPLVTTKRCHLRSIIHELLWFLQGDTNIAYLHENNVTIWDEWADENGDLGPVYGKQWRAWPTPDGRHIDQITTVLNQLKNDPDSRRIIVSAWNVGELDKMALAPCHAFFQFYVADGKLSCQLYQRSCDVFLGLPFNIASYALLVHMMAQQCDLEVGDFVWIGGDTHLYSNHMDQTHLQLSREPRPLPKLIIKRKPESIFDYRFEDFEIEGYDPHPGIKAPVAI
Chain of Thymidylate synthase (Escherichia coli, UniProt C3SWJ7) (C3SWJ7 whole entry): as the sequence (C3SWJ7 1-264) above
Chain of Thymidylate synthase (Homo sapiens, UniProt P04818) (P04818 whole entry): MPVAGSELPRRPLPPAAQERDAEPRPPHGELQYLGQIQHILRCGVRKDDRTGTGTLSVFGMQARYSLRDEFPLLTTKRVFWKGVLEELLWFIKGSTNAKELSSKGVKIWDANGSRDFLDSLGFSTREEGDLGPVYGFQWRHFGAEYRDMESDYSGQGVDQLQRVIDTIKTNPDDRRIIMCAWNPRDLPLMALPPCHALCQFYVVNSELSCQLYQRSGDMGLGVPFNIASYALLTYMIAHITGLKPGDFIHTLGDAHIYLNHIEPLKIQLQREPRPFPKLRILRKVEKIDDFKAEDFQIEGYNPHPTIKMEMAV

SMILES | EC50 [1] | IC50 (Dihydrofolate reductase [2]) | IC50 (Thymidylate synthase [4]) | IC50 (Thymidylate synthase [5]) | IC50 (Thymidylate synthase [6]) | inhibition [7] | IC50 [3] | further results
Cc1[nH]c2nc(N)nc(O)c2c1Sc1ccncc1 | – | – | 0.34 µM | 100 µM | > 29 µM | – | – | –
COc1ccc(Sc2c(C)[nH]c3nc(N)nc(O)c23)cc1OC | > 10 µM | – | – | – | – | 30% | – | –
COc1ccc(Sc2c(C)[nH]c3nc(N)[nH]c(=O)c23)cc1OC | – | > 21 µM | – | – | – | – | 20 µM | –
Cc1[nH]c2nc(N)[nH]c(=O)c2c1Sc1ccc(Cl)c(Cl)c1 | – | > 20 µM | – | – | – | – | 11.7 µM | –

More lines, main results first:

EC50 [1] | IC50 (Dihydrofolate reductase [2]) | IC50 (Thymidylate synthase [4]) | IC50 (Thymidylate synthase [5]) | IC50 (Thymidylate synthase [6]) | inhibition [7] | SMILES | IC50 [3] | further results
1 µM | – | – | – | – | – | CN(Cc1ccc(S(=O)(=O)N2CCOCC2)cc1)c1ccc2c3c(cccc13)C(N)=N2 | – | –
1.5 µM | 7470 µM | – | – | – | – | Cc1[nH]c2nc(N)[nH]c(=O)c2c1Sc1ccc([N+](=O)[O-])cc1 | 244 µM | –
– | – | 2 µM | > 25 µM | > 25 µM | – | Cc1[nH]c2nc(N)[nH]c(=O)c2c1Sc1ccc2ccccc2c1 | – | –
– | – | – | – | – | 36% | Cc1[nH]c2nc(N)nc(O)c2c1Sc1ccc2ccccc2c1 | – | inhibition [8]: 32%
> 10 µM | – | 30 µM | > 30 µM | > 30 µM | 30% | Cc1[nH]c2nc(N)nc(O)c2c1Sc1ccccc1 | – | –
6.7 µM | – | – | – | – | – | Cc1[nH]c2nc(N)nc(O)c2c1Sc1ccc(Cl)cc1 | 3.1 µM | IC50 (Dihydrofolate reductase [9]): 24.6 µM
